Data taken from ChEMBL document CHEMBL3352136, “Vinylated linear P2 pyrimidinyloxyphenylglycine based inhibitors of the HCV NS3/4A protease and corresponding macrocycles” (Bioorg Med Chem, 2014).
In brackets after ≈: the same amount, converted by molar mass. Each block holds one compound with its values, some of them ahead of it.

Tests used:
[1] = biological target: Hepatitis C virus serine protease, NS3/NS4A (Hepatitis C virus, UniProt A3EZI9+D2K2A8); test: (§1) Inhibition of HCV genotype 1a NS3/4A protease using Ac-DED(Edans)EEAbu-psi[COO]ASK(Dabcyl)-NH2 as substrate by FRET assay; design: species or system Hepatitis C virus subtype 1a
In short: (§2)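 Full-length NS3/4A (protease–helicase/NTPase, genotype 1a) measured by FRET. Buffer: 50 mM HEPES pH 7.5, 10 mM DTT, 40% glycerol, 0.1% n-octyl-β-D-glucoside, 3.3% DMSO. Ki values derived.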

[2] = (§3) Half life in human liver microsomes preincubated for 5 mins by LC/MS/MS analysis; assay type: ADME; settings: liver microsomes
In short: (§4)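 Compound at 1 µM preincubated 5 min at 37 °C with pooled human liver microsomes (0.5 mg/mL) in 0.1 M potassium phosphate pH 7.4. Reaction started with NADPH (1 mM final) and stopped at 0, 5, 15 and 40 min with ice-cold acetonitrile containing internal standard. LC/MS/MS read-out. ln(% remaining) regressed linearly on time; t1/2 and Clint derived assuming first-order kinetics. Dextromethorphan (3 µM) and midazolam (5 µM) served as CYP2D6/CYP3A4 controls.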

[3] = (§5) Intrinsic clearance in human liver microsomes preincubated for 5 mins by LC/MS/MS analysis; assay type: ADME; settings: liver microsomes; in short: as §4
[4] = Apparent permeability from apical to basolateral side in human Caco2 cells; assay type: ADME, cell-based; settings: Caco-2
In short: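 Caco-2 monolayers on polycarbonate filter inserts, cells kept in 90% air/10% CO2. Compound diluted from 10 mM DMSO stock to 10 µM (final DMSO 0.1%) in FASSIF pH 7.4 on apical donor side. Receiver is HBSS pH 7.4 with 1% (w/v) BSA. Run at 37 °C with 500 rpm stirring. Receiver sampled at 15, 30 and 60 min, donor sampled at 60 min for mass balance. Membrane integrity checked afterwards, LC/MS/MS read-out, at least triplicates.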

[5] = Solubility of the compound in PBS after 2 hrs by LC-MS/MS analysis; assay type: physicochemical
In short: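 DMSO stock (10 mM) added to PBS to 1% final DMSO, rotated in glass vials 2 h at 37 °C. Centrifuged 10,000g for 30 min, then supernatant quantified by LC–MS/MS. Upper detection limit 100 µM.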

[6] = tested on: Hepatitis C virus; test: Antiviral activity against HCV genotype 1b infected in human Huh-7 cells by firefly luciferase assay; assay type: functional, cell-based, Hepacivirus hominis
In short: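 Huh-7 cells carrying a subgenomic HCV genotype 1b replicon with firefly luciferase reporter; EC50 derived from luciferase signal.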

[7] = tested on: Hepatitis C virus; test: Antiviral activity against HCV genotype 1a; assay type: functional, Hepacivirus hominis; settings: subtype 1a
[8] = biological target: Hepatitis C virus serine protease, NS3/NS4A (Hepatitis C virus, UniProt A3EZI9+D2K2A8, R155K); test: Inhibition of HCV NS3/4A protease R155K mutant using Ac-DED(Edans)EEAbu-psi[COO]ASK(Dabcyl)-NH2 as substrate by FRET assay; design: species or system Hepacivirus hominis
[9] = biological target: Hepatitis C virus serine protease, NS3/NS4A (Hepatitis C virus, UniProt A3EZI9+D2K2A8, A156T); test: Inhibition of HCV NS3/4A protease A156T mutant using Ac-DED(Edans)EEAbu-psi[COO]ASK(Dabcyl)-NH2 as substrate by FRET assay; design: species or system Hepacivirus hominis
[10] = tested on: Liver microsome; test: as §3; assay type: ADME; settings: microsomes; in short: as §4
[11] = biological target: Hepatitis C virus serine protease, NS3/NS4A (Hepatitis C virus, UniProt A3EZI9+D2K2A8, D168V); test: Inhibition of HCV NS3/4A protease D168V mutant using Ac-DED(Edans)EEAbu-psi[COO]ASK(Dabcyl)-NH2 as substrate by FRET assay; design: species or system Hepacivirus hominis
[12] = tested on: Liver microsome; test: as §5; assay type: ADME; settings: microsomes, 5 min; in short: as §4
[13] = biological target: Hepatitis C virus serine protease, NS3/NS4A (Hepatitis C virus, UniProt D2K2A8+A3EZI9); test: as §1; design: species or system Hepatitis C virus subtype 1a; in short: as §2

SMILES: C=CCCCS(=O)(=O)NC(=O)[C@H](CCC)NC(=O)[C@@H]1C[C@@H](Oc2cc(-c3ccccc3)nc3cc(OC)ccc23)CN1C(=O)[C@@H](NC(=O)OC(C)(C)C)C(C)(C)C
Ki [1]: 300 nM

SMILES: COc1ccc2c(O[C@@H]3C[C@@H](C(=O)Nc4ccccc4C(=O)NS(=O)(=O)c4ccccc4)N(C(=O)[C@@H](NC(=O)OC(C)(C)C)C(C)(C)C)C3)cc(-c3ccccc3)nc2c1
Ki [1]: 830 nM

SMILES: COc1ccc2c(Oc3ccc([C@H](NC(=O)[C@@H](NC(=O)OC(C)(C)C)C(C)(C)C)C(=O)Nc4ccccc4C(=O)NS(=O)(=O)c4ccccc4)cc3)cc(-c3ccccc3)nc2c1
Ki [1]: 310 nM

SMILES: C=CCCCS(=O)(=O)NC(=O)c1ccccc1NC(=O)[C@@H](NC(=O)OC(C)(C)C)c1ccc(Oc2cc(OC)nc(-c3ccccc3)n2)cc1
Ki [1]: 600 nM
half-life [2]: 16 min
microsomal CLint [3]: 86 µL/min/mg
Papp A→B [4]: 4 ×10⁻⁶ cm/s
solubility at 2 h [5]: 93 µM (≈ 65.3 µg/mL)

SMILES: C=CCCS(=O)(=O)NC(=O)c1ccccc1NC(=O)[C@@H](NC(=O)OC(C)(C)C)c1ccc(Oc2cc(OC)nc(-c3ccccc3)n2)c(C=C)c1
Ki [1]: 370 nM

SMILES: C=CCCCCC[C@H](NC(=O)OC(C)(C)C)C(=O)N[C@H](C(=O)Nc1ccccc1C(=O)NS(=O)(=O)CCCC=C)c1ccc(Oc2cc(OC)nc(-c3ccccc3)n2)cc1
Ki [1]: 230 nM
half-life [2]: 23 min
microsomal CLint [3]: 60 µL/min/mg
Papp A→B [4]: 0.22 ×10⁻⁶ cm/s
solubility at 2 h [5]: 91 µM (≈ 77.8 µg/mL)

SMILES: CCC[C@@H]1NC(=O)[C@@H](NC(=O)[C@@H](NC(=O)OC(C)(C)C)C(C)(C)C)c2ccc(cc2)Oc2cc(nc(-c3ccccc3)n2)/C=C/CCCS(=O)(=O)NC1=O
Ki [1]: 2400 nM

SMILES: CC(C)(C)OC(=O)N[C@H](C(=O)N[C@@H]1C(=O)Nc2ccccc2C(=O)NS(=O)(=O)CCC/C=C/c2cc(nc(-c3ccccc3)n2)Oc2ccc1cc2)C(C)(C)C
Ki [1]: 660 nM

SMILES: COc1cc(Oc2ccc3cc2/C=C/CCS(=O)(=O)NC(=O)c2ccccc2NC(=O)[C@H]3NC(=O)OC(C)(C)C)nc(-c2ccccc2)n1
Ki [1]: 1300 nM

SMILES: COc1cc(Oc2ccc3cc2/C=C/CCS(=O)(=O)NC(=O)c2ccccc2NC(=O)[C@H]3NC(=O)[C@@H](NC(=O)OC(C)(C)C)C(C)(C)C)nc(-c2ccccc2)n1
Ki [1]: 630 nM

SMILES: C=CCCCS(=O)(=O)NC(=O)c1ccccc1NC(=O)[C@H]1NC(=O)[C@H](C(C)(C)C)NC(=O)OCC/C=C/c2cc(nc(-c3ccccc3)n2)Oc2ccc1cc2
Ki [1]: 390 nM

SMILES: C=CCCCS(=O)(=O)NC(=O)[C@H](CCC)NC(=O)[C@H]1NC(=O)[C@H](C(C)(C)C)NC(=O)OCC/C=C/c2cc(nc(-c3ccccc3)n2)Oc2ccc1cc2
Ki [1]: 1570 nM

SMILES: C=CCCCS(=O)(=O)NC(=O)c1ccccc1NC(=O)[C@@H](NC(=O)[C@@H](NC(=O)OC(C)(C)C)C(C)(C)C)c1ccc(Oc2cc(-c3ccccc3)nc3cc(OC)ccc23)c(C=C)c1
EC50 [6]: 5400 nM

SMILES: C=CCCCS(=O)(=O)NC(=O)c1ccccc1NC(=O)[C@H](NC(=O)[C@@H](NC(=O)OC(C)(C)C)C(C)(C)C)c1ccc(Oc2cc(-c3ccccc3)nc3cc(OC)ccc23)c(C=C)c1
EC50 [6]: 5400 nM

SMILES: COc1cc(Oc2ccc(C3NC(=O)[C@H](NC(=O)OC(C)(C)C)CCCCC/C=C/CCCS(=O)(=O)NC(=O)c4ccccc4NC3=O)cc2)nc(-c2ccccc2)n1 (single isomer, unassigned; diastereomer 2)
Ki [8]: 220 nM
Ki [1]: 80 nM
Ki [9]: 160 nM
t1/2 [10]: 10 min
Ki [11]: 600 nM
microsomal intrinsic clearance [12]: 137 µL/min/mg
Papp [4]: 0.15 ×10⁻⁶ cm/s
EC50 [6]: 15000 nM

SMILES: COc1cc(Oc2ccc(C3NC(=O)[C@H](NC(=O)OC(C)(C)C)CCCCC/C=C/CCCS(=O)(=O)NC(=O)c4ccccc4NC3=O)cc2)nc(-c2ccccc2)n1 (stereo in doubt; 29L)
Ki [1]: 110 nM
half-life [2]: 16 min
microsomal CLint [3]: 87 µL/min/mg
Papp [4]: 0.35 ×10⁻⁶ cm/s
solubility at 2 h [5]: 51 µM (≈ 42.2 µg/mL)

SMILES: COc1cc(Oc2ccc(C3NC(=O)[C@H](NC(=O)OC(C)(C)C)CCCCCCCCCCS(=O)(=O)NC(=O)c4ccccc4NC3=O)cc2)nc(-c2ccccc2)n1 (stereo in doubt; 31L)
Ki [13]: 110 nM

The remaining compounds from weak to strong by Ki [1], led by results:

Ki [1]: 220 nM
SMILES: C=CCCCS(=O)(=O)NC(=O)c1ccccc1NC(=O)[C@@H](NC(=O)OC(C)(C)C)c1ccc(Oc2cc(C=C)nc(-c3ccccc3)n2)cc1

Ki [1]: 220 nM
SMILES: COc1cc(Oc2ccc(C3NC(=O)[C@H](NC(=O)OC(C)(C)C)CCCCC/C=C/CCS(=O)(=O)NC(=O)c4ccccc4NC3=O)cc2)nc(-c2ccccc2)n1 (stereo partly specified)

Ki [1]: 190 nM
Papp A→B [4]: 1 ×10⁻⁶ cm/s
solubility at 2 h [5]: 101 µM (≈ 73.5 µg/mL)
SMILES: C=CCCCS(=O)(=O)NC(=O)c1ccccc1NC(=O)[C@@H](NC(=O)OC(C)(C)C)c1ccc(Oc2cc(OC)nc(-c3ccccc3)n2)c(C=C)c1

Ki [1]: 130 nM
SMILES: COc1cc(Oc2ccc(C3NC(=O)[C@H](NC(=O)OC(C)(C)C)CCCCCCCCCS(=O)(=O)NC(=O)c4ccccc4NC3=O)cc2)nc(-c2ccccc2)n1 (stereo partly specified)

Ki [1]: 110 nM
SMILES: C=CCCCS(=O)(=O)NC(=O)c1ccccc1NC(=O)[C@@H](NC(=O)[C@@H](NC(=O)OCCC=C)C(C)(C)C)c1ccc(Oc2cc(C=C)nc(-c3ccccc3)n2)cc1

Ki [1]: 110 nM
SMILES: COc1cc(Oc2ccc(C3NC(=O)[C@H](NC(=O)OC(C)(C)C)CCCCCCCCCCS(=O)(=O)NC(=O)c4ccccc4NC3=O)cc2)nc(-c2ccccc2)n1 (single isomer, unassigned; diastereomer 2)

Ki [1]: 95 nM
half-life [2]: 22 min
microsomal CLint [3]: 64 µL/min/mg
Papp A→B [4]: 0.22 ×10⁻⁶ cm/s
solubility at 2 h [5]: 33 µM (≈ 26.9 µg/mL)
SMILES: C=CCCCS(=O)(=O)NC(=O)c1ccccc1NC(=O)[C@@H](NC(=O)[C@@H](NC(=O)OC(C)(C)C)C(C)(C)C)c1ccc(Oc2cc(OC)nc(-c3ccccc3)n2)cc1

Ki [1]: 63 nM
SMILES: C=CCCCS(=O)(=O)NC(=O)[C@H](CCC)NC(=O)[C@@H](NC(=O)[C@@H](NC(=O)OC(C)(C)C)C(C)(C)C)c1ccc(Oc2cc(-c3ccccc3)nc3cc(OC)ccc23)c(C=C)c1

Ki [1]: 40 nM
EC50 [7]: 350 nM
SMILES: CCC[C@H](NC(=O)C1[C@H]2CCC[C@H]2CN1C(=O)[C@@H](NC(=O)[C@@H](NC(=O)c1cnccn1)C1CCCCC1)C(C)(C)C)C(=O)C(=O)NC1CC1 (stereo partly specified)

Ki [1]: 33 nM
EC50 [6]: > 10000 nM
SMILES: C=CCCCS(=O)(=O)NC(=O)c1ccccc1NC(=O)[C@H](NC(=O)[C@@H](NC(=O)OC(C)(C)C)C(C)(C)C)c1ccc(Oc2cc(OC)nc(-c3ccccc3)n2)c(C=C)c1

Ki [1]: 26 nM
half-life [2]: 83 min
microsomal CLint [3]: 17 µL/min/mg
Papp A→B [4]: 1.7 ×10⁻⁶ cm/s
solubility at 2 h [5]: 66 µM (≈ 55.5 µg/mL)
EC50 [6]: > 10000 nM
SMILES: C=CCCCS(=O)(=O)NC(=O)c1ccccc1NC(=O)[C@@H](NC(=O)[C@@H](NC(=O)OC(C)(C)C)C(C)(C)C)c1ccc(Oc2cc(OC)nc(-c3ccccc3)n2)c(C=C)c1

Ki [1]: 14 nM
SMILES: CC(C)(C)NC(=O)N[C@H](C(=O)N1C[C@H]2[C@@H]([C@H]1C(=O)NC(CC1CCC1)C(=O)C(N)=O)C2(C)C)C(C)(C)C (stereo partly specified) [BOCEPREVIR]

Ki [1]: 0.36 nM
EC50 [7]: 7.8 nM
SMILES: COc1ccc2c(O[C@@H]3C[C@H]4C(=O)N[C@]5(C(=O)NS(=O)(=O)C6CC6)C[C@H]5/C=C\CCCCN(C)C(=O)[C@@H]4C3)cc(-c3nc(C(C)C)cs3)nc2c1C

Ki [1]: 0.3 nM
SMILES: COc1ccc2c(O[C@@H]3C[C@H]4C(=O)N[C@]5(C(=O)O)C[C@H]5/C=C\CCCCC[C@H](NC(=O)OC5CCCC5)C(=O)N4C3)cc(-c3csc(NC(C)C)n3)nc2c1

Ki [1]: 0.05 nM
EC50 [7]: 5 nM
SMILES: CC[C@@H]1C[C@]1(NC(=O)[C@@H]1C[C@@H]2CN1C(=O)[C@H](C(C)(C)C)NC(=O)OCC(C)(C)CCCCc1cccc3c1CN(C3)C(=O)O2)C(=O)NS(=O)(=O)C1CC1
